Test results from ChEMBL document CHEMBL4808178 (J Med Chem, 2021).
pIC50: −log10 of the molar value. Activity calls are given as the source filed them. The rule behind the calls is not given here.

What was measured:
HT-29 = experiment: Cytotoxicity against human HT-29 cells assessed as reduction in cell viability incubated for 72 hrs by MTT assay; format: functional, cell-based; settings: HT-29, 72 h
L02 = experiment: Cytotoxicity against human L02 cells assessed as reduction in cell viability incubated for 72 hrs by MTT assay; format: cell-based; settings: L02, 72 h
Procedure, shortened: (§1)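 About 5 × 10³ cells/well, seeded overnight at 37 °C, 5% CO₂, in DMEM or RPMI-1640 with 10% FBS and antibiotics. DMSO-dissolved compounds diluted in medium, exposure 72 h.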

[1] = AUC(0 to infinity) in Sprague-Dawley rat at 25 mg/kg, po measured up to 48 hrs by LC-MS/MS analysis; format: ADME, organism-based; set-up: route oral, dose 25 mg/kg, time <=48; settings: in vivo
Procedure, shortened: (§2)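 Overnight-fasted male SD rats (about 250−270 g), three per group, single oral 25 mg/kg; test compound suspended in 5% CMC-Na, control as sodium salt in phosphate buffer. Blood sampled 0.25–48 h, plasma by centrifugation, stored −40 °C, quantified by LC−MS/MS against plasma standard curve (3–3000 ng/mL) with internal standard; model-fitted PK parameters.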

T-24 = experiment: Cytotoxicity against human T24 cells assessed as reduction in cell viability incubated for 72 hrs by MTT assay; format: functional, cell-based; settings: T-24, 72 h; procedure, shortened: as §1
[2] = MRT(0 to infinity) in Sprague-Dawley rat at 25 mg/kg, po measured up to 48 hrs by LC-MS/MS analysis; format: ADME, organism-based; settings: in vivo
Procedure, shortened: (§3)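 Overnight-fasted male SD rats (250−270 g, n = 3/group), single oral 25 mg/kg in 5% CMC-Na (reference sodium salt in phosphate buffer); plasma at 0.25–48 h (12 timepoints), stored −40 °C; LC−MS/MS with internal-standard calibration 3–3000 ng/mL; parameters fitted by model.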

[3] = target: T1, Aldehyde dehydrogenase 1A1 (Homo sapiens) (UniProt P00352); experiment: Inhibition of ALDH1A1 in human HCT116 cells at 5 uM after 24 hrs by aldefluor staining based fluorescence analysis; format: cell-based; settings: HCT-116
T1 sequence (whole entry): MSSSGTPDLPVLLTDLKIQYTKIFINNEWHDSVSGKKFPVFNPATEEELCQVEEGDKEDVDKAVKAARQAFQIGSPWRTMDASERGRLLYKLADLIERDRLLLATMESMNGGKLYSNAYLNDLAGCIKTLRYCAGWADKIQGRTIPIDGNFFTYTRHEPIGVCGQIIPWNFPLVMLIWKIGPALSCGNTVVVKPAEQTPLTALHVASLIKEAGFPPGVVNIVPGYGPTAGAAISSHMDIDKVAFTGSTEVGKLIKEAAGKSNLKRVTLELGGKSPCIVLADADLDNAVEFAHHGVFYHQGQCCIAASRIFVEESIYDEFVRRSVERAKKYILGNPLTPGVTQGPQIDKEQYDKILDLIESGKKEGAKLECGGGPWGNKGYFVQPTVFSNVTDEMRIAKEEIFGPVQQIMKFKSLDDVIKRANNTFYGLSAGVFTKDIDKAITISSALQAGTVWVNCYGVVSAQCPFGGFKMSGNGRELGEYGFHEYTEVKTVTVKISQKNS
Procedure, shortened: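 HCT-116 cells, 2 × 10⁵/well, grown overnight at 37 °C, 5% CO₂, then treated 24 h (vehicle DMSO). Aldefluor staining read in FITC channel by FACS for proportion of ALDH⁺ cells; DEAB-pretreated cells set baseline fluorescence.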

HCT-116 [4] = experiment: Antitumor activity against human HCT116 cells xenografted in BALB/c athymic nude mouse assessed as tumor growth inhibition at 60 mg/kg, po administered twice daily for 4 weeks and measured every 3 days; format: functional; settings: HCT-116, po, 672 h, read-out: TGI
Procedure, shortened: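 Male BALB/c athymic nude mice, 5 weeks old, 16−18 g, given 0.2 mL of 5 × 10⁷ cells/mL HCT-116 in right armpit. At about 100 mm³, randomized to groups of five; intragastric dosing twice daily for 4 weeks. Tumor volume and body weight every 3 days; tumors weighed after sacrifice; organs HE-stained.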

HCT-116 [5] = experiment: Cytotoxicity against human HCT-116 cells assessed as reduction in cell viability incubated for 72 hrs by MTT assay; format: functional, cell-based; settings: HCT-116, 72 h; procedure, shortened: as §1
HCT-116 [6] = experiment: Inhibition of cell stemness in human HCT116 cells assessed as inhibition of CD44+/CD133+ expression at 20 uM after 24 hrs by flow cytometry analysis; format: functional
Procedure, shortened: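 ALDH⁺ HCT-116 subpopulation sorted by flow cytometry; 2 × 10⁵ cells/well seeded overnight at 37 °C, 5% CO₂; treated 20 μM for 24 h (vehicle DMSO); stained with PE anti-CD133 and FITC anti-CD44 30 min; CD44⁺/CD133⁺ read by flow cytometry.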

HCT-116 [7] = experiment: Inhibition of cell stemness in human HCT116 cells assessed as morphological alterations at 5 uM after 10 days by microscopic analysis; format: functional, cell-based; settings: time 10.0 day
Procedure, shortened: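 Sorted ALDH⁺ HCT-116 cells, 800/well, in serum-free DMEM with B27 (1:50), EGF 20 ng/mL, β-FGF 10 ng/mL; co-incubated with compound (5 μM) or DMSO vehicle for 10 days; sphere number, diameter and morphology scored from microscopy images; mean ± SD, n = 3.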

HCT-116 [8] = experiment: Induction of cell cycle arrest in human HCT116 cells assessed as accumulation at G2/M phase at 20 uM after 24 hrs by propidium iodide-staining based flow cytometry (reference value: 14.67%); format: functional
MCF7 = experiment: Cytotoxicity against human MCF7 cells assessed as reduction in cell viability incubated for 72 hrs by MTT assay; format: functional, cell-based; settings: MCF7, 72 h; procedure, shortened: as §1
[9] = Tmax in Sprague-Dawley rat at 25 mg/kg, po measured up to 48 hrs by LC-MS/MS analysis; format: ADME, organism-based; settings: in vivo; procedure, shortened: as §3
HCT-116 [10] = experiment: Induction of apoptosis in human HCT116 cells assessed as viable cells at 5 uM after 24 hrs by annexin V-FITC/propidium iodide staining based flow cytometry (reference value: 88.3%); format: functional; settings: read-out: Activity
[11] = Half life in Sprague-Dawley rat at 25 mg/kg, po measured up to 48 hrs by LC-MS/MS analysis; format: ADME, organism-based; settings: in vivo; procedure, shortened: as §2
PC-3 = experiment: Cytotoxicity against human PC3 cells assessed as reduction in cell viability incubated for 72 hrs by MTT assay; format: functional, cell-based; settings: PC-3, 72 h; procedure, shortened: as §1
HCT-116 [12] = experiment: Induction of apoptosis in human HCT116 cells assessed as necrotic cells at 5 uM after 24 hrs by annexin V-FITC/propidium iodide staining based flow cytometry (reference value: 5.6%); format: functional
HCT-116 [13] = experiment: Induction of cell cycle arrest in human HCT116 cells assessed as accumulation at G0/G1 phase at 20 uM after 24 hrs by propidium iodide-staining based flow cytometry (reference value: 48.89%); format: functional
[14] = AUC(0 to t) in Sprague-Dawley rat at 25 mg/kg, po measured up to 48 hrs by LC-MS/MS analysis; format: ADME, organism-based; set-up: route oral, dose 25 mg/kg, time <=48; settings: in vivo; procedure, shortened: as §2
HCT-116 [15] = experiment: Induction of cell cycle arrest in human HCT116 cells assessed as accumulation at S phase at 20 uM after 24 hrs by propidium iodide-staining based flow cytometry (reference value: 36.43%); format: functional
[16] = Volume of distribution in Sprague-Dawley rat at 25 mg/kg, po measured up to 48 hrs by LC-MS/MS analysis; format: ADME, organism-based; settings: in vivo; procedure, shortened: as §3
[17] = Cmax in Sprague-Dawley rat at 25 mg/kg, po measured up to 48 hrs by LC-MS/MS analysis; format: ADME, organism-based; set-up: route oral, dose 25 mg/kg, time <=48; settings: in vivo; procedure, shortened: as §2
HCT-116 [18] = experiment: Induction of apoptosis in human HCT116 cells assessed as early apoptotic cells at 5 uM after 24 hrs by annexin V-FITC/propidium iodide staining based flow cytometry (reference value: 1%); format: functional
[19] = Clearance in Sprague-Dawley rat at 25 mg/kg, po measured up to 48 hrs by LC-MS/MS analysis; format: ADME, organism-based; settings: in vivo; procedure, shortened: as §2
[20] = MRT(0 to t) in Sprague-Dawley rat at 25 mg/kg, po measured up to 48 hrs by LC-MS/MS analysis; format: ADME, organism-based; settings: in vivo; procedure, shortened: as §3
HCT-116 [21] = experiment: Induction of apoptosis in human HCT116 cells assessed as late apoptotic cells at 5 uM after 24 hrs by annexin V-FITC/propidium iodide staining based flow cytometry (reference value: 5.1%); format: functional

AUC(0-inf) [1]: 40000 ng·h/mL
MRT inf [2]: 6.52 h
inhibition [3]: 61%
Tmax [9]: 2 h
half-life [11]: 5.82 h
AUC(0-t) at 48 h [14]: 38900 ng·h/mL
Vd [16]: 2.39 L/kg
Cmax [17]: 6790 ng/mL
CL/F [19]: 10.5 mL/min/kg
MRT last at 48 h [20]: 6.45 h
SMILES: O=C(O)c1ccc2c(c1)nc(Nc1cccc(Cl)c1)c1ccncc12 [SILMITASERTIB]
pIC50 (HT-29): 4.80
pIC50 (L02): 4.64
pIC50 (T-24): 4.89
inhibition in vivo at 60 mg/kg (HCT-116 [4]): 15%
pIC50 (HCT-116 [5]): 4.88
inhibition at 20 µM (HCT-116 [6]): 58%
inhibition (HCT-116 [7]): Active
Activity (HCT-116 [8]): 11.21%
pIC50 (MCF7): 4.82
viability at 5 µM (HCT-116 [10]): 80.7%
pIC50 (PC-3): 4.89
Activity (HCT-116 [12]): 4.2%
Activity (HCT-116 [13]): 62.48%
Activity (HCT-116 [15]): 26.31%
Activity (HCT-116 [18]): 6.8%
Activity (HCT-116 [21]): 8.3%
